Test: Toxicity liver stage against HepG2, at 10uM
Format: cell-based
Set-up: test concentration 10 uM, cell line HepG2-A16-CD81EGFP
Conditions: human, HepG2-A16-CD81EGFP cells; read-out: INHIBITION
Outline: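 Uninfected HepG2-A16-CD81EGFP cells, 3 × 10^3 per well, 1536-well, plated on prespotted compound at 10 μM final, parasite-free screening media added to match infected plates; puromycin 10 μM positive, DMSO 0.5% negative; run in parallel with 48 h PbLuc assay at 37 °C, 5% CO2; viability by CellTiter-Glo luminescence, normalized to controls.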

| SMILES | cytotoxicity at 10 µM [%] |
| --- | --- |
| O=c1[nH]c(NCCCO)nc2c1C1(CCCC1)Cc1ccccc1-2 | 8.79 |
| Cc1ccc(OCc2occc2C(=O)O)cc1 | -3.76 |
| O=C(c1cc(Cl)c(Br)[nH]1)N1CCN(Cc2ccco2)CC1 | -55.7 |
| FC(F)(F)c1cccc(CN2CCOC[C@H](Oc3cccnc3)C2)c1 | 7.74 |
| Cn1c(CN2CCCCCC2)cc(=O)c(O)c1CN1CCCC1 | 13.9 |
| COc1cc(NC(=O)C2CC(=O)N(c3cccc(Br)c3)C2)ncn1 (stereo not given) | 33.4 |
| Cc1nn(C)c(C)c1S(=O)(=O)NCCn1ccc(-c2cccs2)n1 | -3.53 |
| CNC(=O)NC1CC2(CCNCC2)c2ccc(C)cc21 (stereo not given) | -4.97 |
| O=C(c1ccnnc1)N1CC[C@H]2[C@H]1CCN2S(=O)(=O)C1CC1 | -143 |
| COCC(=O)N1CCC2(CC(=O)N(c3cccc(F)c3)C2)C1 (stereo not given) | -156 |
| Cn1cc(C2CC(=O)NC23CCN(C(=O)NC2CC2)CC3)cn1 (stereo not given) | 4.97 |
| COc1ncc(C(=O)NCc2ccccc2)cn1 | -3.99 |
| Cc1ccc(CN2CC[C@H]3C[C@@H](c4nc(C5CC5)cs4)O[C@@H]3C2)o1 | -4.29 |
| CCOC(=O)Cn1nnnc1-c1ccccc1 | 0.363 |
| CCOC(=O)CNC(=O)N1CCN(c2ncccn2)CC1 | 10.6 |
| NC(=O)c1cc2c(nc1N)CCN(C(=O)C1CCCCC1)C2 | -21.8 |
| O[C@H]1CN(CCOc2ccc(F)cc2)CC[C@@]12CCCO2 | -28.8 |
| Cc1occc1-c1nc(NC2CCCC2)ncc1-c1ccccn1 | -20.9 |
| OC1(Cn2ccc3ncccc32)CCN(Cc2cccs2)CC1 | -9.65 |
| CN(C)S(=O)(=O)NC(=O)CC(c1ccccc1)C(F)(F)F (stereo not given) | -39.5 |
| CCC(C)(C)NC(=O)C[S+]([O-])Cc1csc(C2CCCC2)n1 (stereo not given) | -41.3 |
| O=C(CCn1cncn1)NCC1CCCC1 | -43.1 |

| SMILES | cytotoxicity at 10 µM [%] |
| --- | --- |
| Cn1cnnc1S(=O)(=O)Cc1cc(Cl)c2c(c1)OCCO2 | -44.7 |
| CCNC(=O)c1cnc(Sc2nccn2C)c(Cl)c1 | -49.2 |
| COCCNc1nc(-c2ccc(S(=O)(=O)N3CCCCCC3)cc2)cs1 | -32.7 |
| Cc1c(NCc2ccccc2C#N)cccc1-n1cnnn1 | 15.4 |
| CC(C)CC(=O)N(C)Cc1nc(C(F)(F)F)cs1 | 8.32 |
| CC(C)NC(=O)CCNC(=O)CCc1cc(Cl)cs1 | -2.59 |
| Cc1nc2c(C#N)cnn2c(C)c1CCC(=O)N(C)C(C)C(C)C (stereo not given) | -43.7 |
| COc1cccnc1NC(=O)c1ccc(COCC(F)(F)F)cc1 | -2.4 |
| NC(=O)NC(=O)CCN1CCN(CC2CC2)c2ccccc21 | 17.9 |
| CCOCCN1CCN(CCC(=O)N2CCCCC2)CC1 | -7.71 |
| CCOc1ccc(CNC(=O)N(C)CC(C)(C)O)cc1C | 4.3 |
| Cc1ccnc(C(NC(=O)c2sc(C)nc2C)C2CC2)n1 (stereo not given) | -11 |
| CC1CCN(CCCNC(=O)Nc2cc3c(cc2Br)OCCO3)CC1 | -3.11 |
| CN1CCN(Cc2ccccc2CNC(=O)c2cc(Cl)ccc2F)CC1 | 9.61 |
| CCOc1cc(CN(C)CCC#N)ccc1OC(F)F | -5.81 |
| Cc1nc(C)n(CC2CN(CC(=O)Nc3ccncc3)CCO2)n1 (stereo not given) | -0.654 |
| COc1ccc(N(C(=O)c2cnc(C)cn2)C(C)C)cc1F | -2.96 |
| CC(C)N1CCC(Nc2ccn(CCC#N)n2)C1=O (stereo not given) | 15.7 |
| CCN(C(=O)CN1CCCC1c1cc(C)no1)c1ccccc1C (stereo not given) | -0.264 |
| Cc1[nH]ncc1C(C)NCc1ccc(F)cc1 (stereo not given) | 3.28 |
| Cc1c(C(=O)N(CCN(C)C)Cc2ccccn2)oc2ccccc12 | 14.4 |
| CC(C)COCCC(=O)NS(=O)(=O)c1ccc(Cl)s1 | -21.6 |

| SMILES | cytotoxicity at 10 µM [%] |
| --- | --- |
| OC1CCN(Cc2ccc(CNc3ncc(Cl)cc3F)cc2)CC1 | 9.96 |
| Cc1noc(C)c1CN1CCN(c2ccnc(-c3ccccc3)n2)CC1 | 6 |
| COc1ccc2cc(CNc3c(C)nn(C(C)C)c3C)ccc2c1 | -56.6 |
| COc1ccc(-c2nnc(SC(C)C(=O)NCC(C)C)[nH]2)c(OC)c1 (stereo not given) | 83.5 |
| c1coc(CNCC2Cn3nncc3CO2)c1 (stereo not given) | -92.5 |
| CN1CCC2(C=C(C(=O)N(C)C)c3ccccc32)CC1 | -102 |
| CC(C)N(C)Cc1cn2c(n1)CN(C(=O)c1ccc[nH]1)CC2 | -73.2 |
| Cc1nc(CN2C[C@@H](CN3CCOCC3)[C@@H](CO)C2)c2ccccn12 | 0.363 |
| CC(C)[C@@H]1CN(C(=O)NCc2ccco2)C[C@H]1NS(=O)(=O)N(C)C | 6.14 |
| Cc1cc(C)nc(NC2CC(=O)N(C)C2)n1 (stereo not given) | 8.61 |
| CN1CCN([C@@H]2CCN(CC3=Cc4cc(Cl)ccc4OC3)C[C@H]2O)CC1 | -5.87 |
| COc1cc2ncn(Cc3ncc[nH]3)c(=O)c2cc1OC | 5.56 |
| Cc1ccc(CNC(=O)c2cc(Cn3ccnc3C(C)C)[nH]n2)o1 | 3.42 |
| CN(Cc1ccccc1)CC1(O)CCCN(CCC2CCCCC2)C1=O (stereo not given) | -2.3 |
| Cn1ncc2c(NC3CCCN(C(=O)C4CC4)C3)nc(C(C)(C)C)nc21 (stereo not given) | 12 |
| Cc1cc(N[C@H]2CCCN(Cc3ccccc3)C2)n2nc(C)cc2n1 | 1.53 |
| Cc1ccccc1C(=O)NC[C@@H]1CCN(C(=O)c2cscn2)C[C@H]1O | -52.2 |
| Cc1cccc(N2CCC(N3CCCC4(CNC(=O)O4)C3)CC2)c1C (stereo not given) | -6.67 |
| Cc1cnc(NC(=O)c2ccc(C3CCCN3CC(C)C)s2)s1 (stereo not given) | 9.45 |
| O=C(C1CCC1)N1CCC(C(=O)N2CCC(c3ccc(F)cc3)C2)CC1 (stereo not given) | -39.8 |
| Cc1ccc(NC(=O)CNC(C)CN2CCCCC2)c(F)c1 (stereo not given) | -51.6 |
| CC(C)[C@@H]1CN(C(=O)C2(c3ccccc3)CCN(C)CC2)C[C@H]1C(=O)O | 8.73 |

| SMILES | cytotoxicity at 10 µM [%] |
| --- | --- |
| Cc1ccc(C(=O)N2CCCC(Cn3cc(C(C)(C)N)nn3)C2)s1 (stereo not given) | -19.1 |
| COCCC1(C(=O)O)CCN(c2cc(C)c3ccccc3n2)CC1 | -41.6 |
| Cc1ccccc1N1CCN(c2ccncn2)C(C)C1 (stereo not given) | 22.6 |
| CN(Cc1n[nH]c2c1CCCC2)c1nc(C2CC2)nc2c1CCNCC2 | -10.3 |
| COCCCN1C(=O)CC[C@H]2CN(c3ccnc4ccccc34)CC[C@H]21 | -3.63 |
| CCc1nc(N)nc(NCCC(=O)N2CCCC2)c1C | -42.5 |
| O=C(NCCN1CCOCC1)c1cc(COc2ccccc2F)[nH]n1 | 13.1 |
| CCOc1cc(CNCc2cnc(C)cn2)c(Cl)cc1OC(C)C | 4.86 |
| COc1ccc(C(=O)C2CCCN(c3cc(C#N)ccn3)C2)cc1F (stereo not given) | -0.0739 |
| CC/C=C(\C)CN1CCC(CNC(=O)c2c[nH]c(=O)c(Cl)c2)C1 (stereo not given) | -13.2 |
| CCc1csc(CNC2CCN(Cc3ccccc3)C2)n1 (stereo not given) | 4.82 |
| O=C(O)CCn1ccc2c(nnc3c(-c4ccc(F)cc4)cnn32)c1=O | 4.01 |
| O=C1NC2(CCN(C/C=C/c3ccccc3)CC2)CC1c1ccccc1 (stereo not given) | -47.1 |
| Cc1cc2nc(C(C)C)cc(NCCNc3ncccc3C)n2n1 | 16.9 |
| O=C1CC(NCc2ccncc2)CN1Cc1cccc(F)c1 (stereo not given) | -7.12 |
| COc1ccc(C2(NC(=O)CCn3cncn3)CCCCC2)cc1 | -3.12 |
| COc1cccc(N2CCN(CC(O)c3cc(C)sc3C)CC2)c1 (stereo not given) | 2.24 |
| Cc1nc(C)n(CC2CCCN2Cc2ncc(C(C)(C)C)o2)n1 (stereo not given) | -5.53 |
| O=C1NCCN1C1CCN(CCOc2ccccc2F)CC1 | -3.63 |
| Cc1cc(CN2CCN(CC(O)c3ccc(C)c(C)c3)CC2)no1 (stereo not given) | -2.96 |
| Cc1ncsc1C(=O)NC1CCN(Cc2ccc(C(F)(F)F)cc2)CC1 | 15.5 |
| CCOc1ccccc1CNC(=O)N1CCC(n2cncn2)CC1 | -0.819 |

| SMILES | cytotoxicity at 10 µM [%] |
| --- | --- |
| CC(NC(=O)Nc1cccnc1N1CCCC1)c1ccn(C)c1 (stereo not given) | -24.6 |
| Cc1ncsc1C(=O)NCCSCc1cccs1 | -2.11 |
| Cc1cnn(C2CCCN(C(=O)CCc3nccs3)C2)c1 (stereo not given) | -4.49 |
| COC(=O)c1ccc(N2CCN(C(=O)c3cnn(C)c3)C(C)C2)cc1 (stereo not given) | -11.5 |
| Cc1cnn(CCC(=O)N2CCN(c3nc(C)cs3)CC2)c1 | -11.9 |
| COc1cc(C(=O)Nc2nc(C)no2)ccc1C | -8.39 |
| NC1CCc2nc(-c3cccnc3)nc(Nc3ccc(F)cc3)c2C1 (stereo not given) | -10.5 |
| c1cnc(N2CC[C@@H](OCC3CC3)[C@@H]2Cc2cccnc2)nc1 | 3.26 |
| Cc1ccsc1C(=O)N1CCc2ncc(CN(C)C)n2CC1 | -101 |
| Cn1cc(CN2CCn3cc(CNC(=O)c4cccn4C)nc3C2)cn1 | 1.85 |
| O=C(c1cscn1)N1CCO[C@H]2[C@@H](Oc3ccccn3)CC[C@@H]21 | -109 |
| COCCN1CCN(C(=O)N2CCCC2)Cc2ccc(C)nc21 | -65.5 |
| CC1COC2(CCN(C(=O)Cc3ccncc3)CC2)C1 (stereo not given) | -105 |
| Cn1cc(CN2CC[C@H]3O[C@@H](C(=O)NC4CC4)CC[C@H]32)cn1 | -1.55 |
| Cc1ccc(CN2CCOCC3(C2)CN(c2ccc(C)s2)C(=O)CO3)o1 (stereo not given) | 7.31 |
| COc1ccc(C[C@H]2CN(Cc3ccoc3)CC[C@H]2OC)cc1 | 8.44 |
| CNC(=O)c1cc2c(nc1N(C)C)CCN(c1ncccn1)CC2 | -119 |
| O=C(c1cocn1)N1C[C@@H]2CN(Cc3ccco3)CCO[C@@H]2C1 | 5.24 |
| Cc1cccc(CN2CC[C@@H]3[C@@H]2CCN3C(=O)Cc2ccsc2)n1 | -107 |
| COc1cc(N2C[C@@H]3COC[C@]3(COCc3cccc(C)n3)C2)ncn1 | 12.4 |
| CN(C)C(=O)CO[C@@H]1CC[C@H]2[C@H]1OCCN2c1ncc(F)cn1 | 5.44 |
| O=C(Cc1ccncc1)N1C[C@H]2CC[C@@H](C1)N(Cc1ccccc1)C2=O | 5.79 |

Reference: ChEMBL document CHEMBL4513216, “Probing the Open Global Health Chemical Diversity Library for Multistage-Active Starting Points for Next-Generation Antimalarials” (ACS Infect Dis, 2020)
